According to ChEMBL document CHEMBL1140988 (Eur J Med Chem, 2008):

Key:
Cannabinoid receptor 1 [1] = target: T1, Cannabinoid receptor 1 (Homo sapiens, UniProt P21554); experiment: biochemical; format: cell-based, CHO
Cannabinoid receptor 2 [2] = target: T2, Cannabinoid receptor 2 (Homo sapiens, UniProt P34972); experiment: Displacement of [3H]WIN-55212-2 from human CB2 receptor expressed in CHO cells at 10 uM; format: cell-based
Procedure, shortened: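 Human CB2 expressed in CHO cell membranes, competitive binding run by an outside contract lab. [3H]-WIN 55212-2 at 0.8 nM was displaced by test compound at 10 μM. Specific binding is total minus non-specific, the latter measured with excess unlabelled ligand. Reported as % displacement of control specific binding, n = 2.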

Cannabinoid receptor 1 [3] = target: T1, Cannabinoid receptor 1; experiment: Displacement of [3H]CP-55940 from human CB1 receptor expressed in CHO cells at 10 uM; format: cell-based
Procedure, shortened: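 Competitive binding on membranes of CHO cells expressing human CB1, run by an outside contract lab. Radioligand was [3H]-CP 55940 at 0.5 nM and test compound was at 10 μM. Non-specific binding was set with an excess of unlabelled ligand. Values are % of control specific binding (displacement), n = 2.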

Cannabinoid receptor 2 [4] = target: T2, Cannabinoid receptor 2; experiment: Displacement of [3H]WIN-55212-2 from human CB2 receptor expressed in CHO cells; format: cell-based
Procedure, shortened: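 Non-specific binding was defined with excess unlabelled ligand. Ki was derived from IC50 by the Cheng-Prusoff equation, Ki = IC50/(1 + L/KD), using radioligand concentration and KD.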

T1 sequence (P21554 whole entry): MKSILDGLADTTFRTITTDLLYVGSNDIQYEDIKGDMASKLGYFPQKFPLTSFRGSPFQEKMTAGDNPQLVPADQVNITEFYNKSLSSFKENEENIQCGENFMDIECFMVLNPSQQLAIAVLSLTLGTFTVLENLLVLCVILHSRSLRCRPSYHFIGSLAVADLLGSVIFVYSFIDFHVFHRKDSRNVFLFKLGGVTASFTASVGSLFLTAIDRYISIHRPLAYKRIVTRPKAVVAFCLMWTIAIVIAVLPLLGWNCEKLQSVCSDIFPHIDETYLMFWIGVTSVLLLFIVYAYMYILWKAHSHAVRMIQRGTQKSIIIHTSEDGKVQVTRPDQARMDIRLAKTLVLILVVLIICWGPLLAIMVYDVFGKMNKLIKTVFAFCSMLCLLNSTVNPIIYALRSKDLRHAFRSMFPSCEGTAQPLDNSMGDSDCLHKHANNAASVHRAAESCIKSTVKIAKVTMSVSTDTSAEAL
T2 sequence (P34972 whole entry): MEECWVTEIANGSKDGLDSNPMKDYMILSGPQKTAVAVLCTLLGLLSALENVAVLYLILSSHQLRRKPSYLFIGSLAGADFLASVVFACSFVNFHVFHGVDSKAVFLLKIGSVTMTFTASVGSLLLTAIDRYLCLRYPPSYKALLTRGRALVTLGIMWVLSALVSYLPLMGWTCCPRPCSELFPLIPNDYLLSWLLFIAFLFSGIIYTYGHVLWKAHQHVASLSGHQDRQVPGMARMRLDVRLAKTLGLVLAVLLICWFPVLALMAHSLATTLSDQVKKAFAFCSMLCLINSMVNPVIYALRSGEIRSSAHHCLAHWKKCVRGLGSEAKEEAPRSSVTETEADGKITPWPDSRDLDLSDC

Compound | Ki (Cannabinoid receptor 1 [1]) | Activity (Cannabinoid receptor 2 [2]) | Activity (Cannabinoid receptor 1 [3]) | Ki (Cannabinoid receptor 2 [4])
O=C(NC1CCCCCC1)c1cnn(-c2ccc(Cl)cc2Cl)c1-c1ccc(I)cc1 | 1100 nM | 61% | 90% | 
O=C(NC1CCCC1)c1cnn(-c2ccc(Cl)cc2Cl)c1-c1ccc(Cl)cc1 |  | 61% | 82% | 
COc1ccc(-c2c(C(=O)NC3CCCCC3)cnn2-c2ccc(Cl)cc2Cl)cc1 |  | 76% | 64% | 
O=C(c1cnn(-c2ccc(Cl)cc2Cl)c1-c1ccc(Cl)cc1)N1CCc2ccccc2C1 |  | 69% | 58% | 
O=C(NN1CCCCC1)c1cnn(-c2ccc(Cl)cc2Cl)c1-c1ccc(F)cc1 |  | 7% | 43% | 
O=C(NN1CCCCC1)c1cnn(-c2ccc(Cl)cc2Cl)c1-c1ccc(Cl)cc1 |  | 37% | 79% | 
O=C(NC1CC1)c1cnn(-c2ccc(Cl)cc2Cl)c1-c1ccc(F)cc1 |  | 7% | 62% | 
O=C(NC1CCCCC1)c1cnn(-c2ccc(Cl)cc2Cl)c1-c1ccc(Cl)cc1 |  | 52% | 68% | 
O=C(NC1CCCCC1)c1cnn(-c2ccc(Cl)cc2Cl)c1-c1ccc(F)cc1 |  | 18% | 69% | 
CN1CCN(NC(=O)c2cnn(-c3ccc(Cl)cc3Cl)c2-c2ccc(I)cc2)CC1 |  | 42% | 78% | 
O=C(NC1CCCCCCC1)c1cnn(-c2ccc(Cl)cc2Cl)c1-c1ccc(Cl)cc1 |  | 44% | 84% | 
O=C(NN1CCCCC1)c1cnn(-c2ccc(Cl)cc2Cl)c1-c1ccc(Br)cc1 |  | 55% | 74% | 
O=C(NC1CCCCC1)c1cnn(-c2ccc(Cl)cc2Cl)c1-c1ccc(Br)cc1 |  | 44% | 81% | 
O=C(NC1CC1)c1cnn(-c2ccc(Cl)cc2Cl)c1-c1ccc(Cl)cc1 | 850 nM | 30% | 87% | 21000 nM
O=C(NC12CC3CC(CC(C3)C1)C2)c1cnn(-c2ccc(Cl)cc2Cl)c1-c1ccc(I)cc1 |  | 44% | 76% | 
Cc1ccc(-c2c(C(=O)NC3CCCCC3)cnn2-c2ccc(Cl)cc2Cl)cc1 |  | 46% | 48% | 
O=C(NN1CCCCC1)c1cnn(-c2ccc(Cl)cc2Cl)c1-c1ccc(I)cc1 | 1300 nM | 84% | 94% | 1900 nM

Compound | Ki (Cannabinoid receptor 1 [1]) | Activity (Cannabinoid receptor 2 [2]) | Activity (Cannabinoid receptor 1 [3]) | Ki (Cannabinoid receptor 2 [4])
O=C(c1cnn(-c2ccc(Cl)cc2Cl)c1-c1ccc(Cl)cc1)N1CCCCC1 |  | 45% | 59% | 
CN1CCN(NC(=O)c2cnn(-c3ccc(Cl)cc3Cl)c2-c2ccc(Cl)cc2)CC1 | 16000 nM | -23% | 61% | 
O=C(NN1CCCCCC1)c1cnn(-c2ccc(Cl)cc2Cl)c1-c1ccc(Cl)cc1 |  | 64% | 75% | 
O=C(NC1CCCCCC1)c1cnn(-c2ccc(Cl)cc2Cl)c1-c1ccc(Br)cc1 | 1100 nM | 60% | 88% | 
O=C(c1cnn(-c2ccc(Cl)cc2Cl)c1-c1ccc(Cl)cc1)N1CCCC1 |  | 43% | 49% | 
O=C(NC1CC1)c1cnn(-c2ccc(Cl)cc2Cl)c1-c1ccc(Br)cc1 | 1000 nM | 43% | 84% | 
O=C(NC1CCCCCC1)c1cnn(-c2ccc(Cl)cc2Cl)c1-c1ccc(Cl)cc1 |  | 50% | 78% | 
O=C(NN1CC2CCCC2C1)c1cnn(-c2ccc(Cl)cc2Cl)c1-c1ccc(Cl)cc1 (centres undefined) |  | 56% | 86% | 
Cc1ccc(-c2c(C(=O)NN3CCCCC3)cnn2-c2ccc(Cl)cc2Cl)cc1 |  | 27% | 29% | 
O=C(NC1CC1)c1cnn(-c2ccc(Cl)cc2Cl)c1-c1ccc(I)cc1 | 210 nM | 60% | 91% | 
O=C(NN1CCOCC1)c1cnn(-c2ccc(Cl)cc2Cl)c1-c1ccc(F)cc1 |  | -9% | 30% | 
O=C(NN1CCOCC1)c1cnn(-c2ccc(Cl)cc2Cl)c1-c1ccc(Cl)cc1 |  | 12% | 65% | 
O=C(NC12CC3CC(CC(C3)C1)C2)c1cnn(-c2ccc(Cl)cc2Cl)c1-c1ccc(Cl)cc1 |  | 22% | 72% | 
CN1CCN(NC(=O)c2cnn(-c3ccc(Cl)cc3Cl)c2-c2ccc(Br)cc2)CC1 | 2600 nM | -12% | 67% | 30000 nM
O=C(NC1CCCCC1)c1cnn(-c2ccc(Cl)cc2Cl)c1-c1ccc(I)cc1 |  | 59% | 64% | 
O=C(NCCN1CCCCC1)c1cnn(-c2ccc(Cl)cc2Cl)c1-c1ccc(Cl)cc1 |  | 14% | 39% | 
COc1ccc(-c2c(C(=O)NN3CCCCC3)cnn2-c2ccc(Cl)cc2Cl)cc1 |  | 70% | 58% | 
